Calls of active or inactive are those of the source. The rule behind the calls is not given here.
How the values were obtained:
[1] = biological target: Tyrosine-protein kinase Fyn (Homo sapiens, UniProt P06241, S349C/T342G); experiment: Inhibition of Fyn T342G/S349C double mutant expressed in Escherichia coli C43 by radioactive phosphotransfer assay
[2] = Inhibition of c-src T338G/S345C double mutant by radioactive phosphotransfer assay
Procedure, shortened: (§1)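 Kinase-domain c-Src variants (T338G, S345C, T338G/S345C) were made by site-directed mutagenesis and expressed in E. coli BL21(DE3) co-transformed with YopH, GroEL and trigger factor. Protein was quantified by A280 and stored at −80 °C. Radioactive phosphotransfer assays were run in triplicate across a range of inhibitor concentrations.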

[3] = biological target: Proto-oncogene tyrosine-protein kinase Src (Gallus gallus) (UniProt P00523); experiment: Inhibition of c-src in by radioactive phosphotransfer assay
[4] = biological target: Tyrosine-protein kinase Fyn (Homo sapiens, UniProt P06241); experiment: Inhibition of Fyn expressed in Escherichia coli C43 by radioactive phosphotransfer assay
Sequence of Tyrosine-protein kinase Fyn (Homo sapiens, UniProt P06241) (P06241 whole entry): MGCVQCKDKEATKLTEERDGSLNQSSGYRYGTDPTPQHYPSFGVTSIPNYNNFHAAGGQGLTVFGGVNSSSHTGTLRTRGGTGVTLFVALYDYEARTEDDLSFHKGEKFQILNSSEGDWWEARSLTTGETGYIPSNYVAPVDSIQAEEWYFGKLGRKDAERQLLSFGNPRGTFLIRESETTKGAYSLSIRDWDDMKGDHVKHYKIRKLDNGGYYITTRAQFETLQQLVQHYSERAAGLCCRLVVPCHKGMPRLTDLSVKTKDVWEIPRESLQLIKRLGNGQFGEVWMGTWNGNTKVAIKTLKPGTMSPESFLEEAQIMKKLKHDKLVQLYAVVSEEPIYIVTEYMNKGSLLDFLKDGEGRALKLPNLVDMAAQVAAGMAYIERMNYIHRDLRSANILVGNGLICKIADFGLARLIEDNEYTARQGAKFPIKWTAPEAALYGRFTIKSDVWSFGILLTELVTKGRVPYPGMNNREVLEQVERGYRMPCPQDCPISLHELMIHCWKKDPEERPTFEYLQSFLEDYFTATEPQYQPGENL

[5] = biological target: Tyrosine-protein kinase Fyn (Homo sapiens, UniProt P06241, S349C); experiment: Inhibition of Fyn S349C mutant in expressed in Escherichia coli C43 by radioactive phosphotransfer assay
Sequence of Tyrosine-protein kinase Fyn (Homo sapiens, UniProt P06241, S349C) (P06241 2-537 S349C limits assumed): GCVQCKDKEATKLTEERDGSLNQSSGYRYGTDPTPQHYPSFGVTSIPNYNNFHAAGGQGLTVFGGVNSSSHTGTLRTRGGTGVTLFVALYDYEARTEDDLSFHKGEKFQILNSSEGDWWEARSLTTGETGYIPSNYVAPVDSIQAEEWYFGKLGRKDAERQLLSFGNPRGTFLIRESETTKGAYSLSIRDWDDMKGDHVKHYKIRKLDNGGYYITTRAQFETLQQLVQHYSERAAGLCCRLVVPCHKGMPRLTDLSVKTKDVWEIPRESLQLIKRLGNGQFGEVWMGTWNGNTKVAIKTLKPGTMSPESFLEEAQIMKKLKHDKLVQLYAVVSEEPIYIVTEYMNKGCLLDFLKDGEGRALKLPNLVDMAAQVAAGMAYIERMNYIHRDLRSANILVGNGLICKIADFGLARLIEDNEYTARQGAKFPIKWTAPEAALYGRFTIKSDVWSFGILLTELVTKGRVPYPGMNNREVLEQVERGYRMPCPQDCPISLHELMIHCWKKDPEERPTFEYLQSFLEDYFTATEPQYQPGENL

[6] = Inhibition of c-src T338G mutant by radioactive phosphotransfer assay; procedure, shortened: as §1
[7] = biological target: Tyrosine-protein kinase Fyn (Homo sapiens, UniProt P06241, T342G); experiment: Inhibition of Fyn T342G mutant expressed in Escherichia coli C43 by radioactive phosphotransfer assay
Sequence of Tyrosine-protein kinase Fyn (Homo sapiens, UniProt P06241, T342G) (P06241 2-537 T342G limits assumed): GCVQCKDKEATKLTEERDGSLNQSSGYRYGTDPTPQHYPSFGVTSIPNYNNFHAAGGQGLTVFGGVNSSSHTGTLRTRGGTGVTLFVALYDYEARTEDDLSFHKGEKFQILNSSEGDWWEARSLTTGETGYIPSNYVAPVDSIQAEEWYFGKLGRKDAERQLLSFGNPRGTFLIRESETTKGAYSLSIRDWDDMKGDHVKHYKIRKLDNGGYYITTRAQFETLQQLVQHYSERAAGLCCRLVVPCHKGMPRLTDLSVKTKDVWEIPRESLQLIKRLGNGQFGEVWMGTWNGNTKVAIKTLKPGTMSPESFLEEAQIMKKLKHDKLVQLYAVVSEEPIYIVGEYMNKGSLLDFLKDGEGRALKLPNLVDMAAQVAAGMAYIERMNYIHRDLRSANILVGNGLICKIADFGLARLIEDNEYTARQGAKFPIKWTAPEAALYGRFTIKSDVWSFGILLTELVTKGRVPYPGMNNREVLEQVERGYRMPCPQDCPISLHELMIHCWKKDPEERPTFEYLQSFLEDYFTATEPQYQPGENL

[8] = biological target: T1, Epidermal growth factor receptor (Homo sapiens, UniProt P00533); experiment: Inhibition of EGFR3 transfected in EGF-stimulated mouse NIH/3T3 cells assessed as reduction of receptor-mediated Erk2 phosphorylation at 0.037 to 1 uM by radioactive phosphotransfer assay; format: cell-based; settings: NIH3T3, in the assay text read “immunoblotting” for “radioactive phosphotransfer assay”
T1 sequence (P00533 whole entry): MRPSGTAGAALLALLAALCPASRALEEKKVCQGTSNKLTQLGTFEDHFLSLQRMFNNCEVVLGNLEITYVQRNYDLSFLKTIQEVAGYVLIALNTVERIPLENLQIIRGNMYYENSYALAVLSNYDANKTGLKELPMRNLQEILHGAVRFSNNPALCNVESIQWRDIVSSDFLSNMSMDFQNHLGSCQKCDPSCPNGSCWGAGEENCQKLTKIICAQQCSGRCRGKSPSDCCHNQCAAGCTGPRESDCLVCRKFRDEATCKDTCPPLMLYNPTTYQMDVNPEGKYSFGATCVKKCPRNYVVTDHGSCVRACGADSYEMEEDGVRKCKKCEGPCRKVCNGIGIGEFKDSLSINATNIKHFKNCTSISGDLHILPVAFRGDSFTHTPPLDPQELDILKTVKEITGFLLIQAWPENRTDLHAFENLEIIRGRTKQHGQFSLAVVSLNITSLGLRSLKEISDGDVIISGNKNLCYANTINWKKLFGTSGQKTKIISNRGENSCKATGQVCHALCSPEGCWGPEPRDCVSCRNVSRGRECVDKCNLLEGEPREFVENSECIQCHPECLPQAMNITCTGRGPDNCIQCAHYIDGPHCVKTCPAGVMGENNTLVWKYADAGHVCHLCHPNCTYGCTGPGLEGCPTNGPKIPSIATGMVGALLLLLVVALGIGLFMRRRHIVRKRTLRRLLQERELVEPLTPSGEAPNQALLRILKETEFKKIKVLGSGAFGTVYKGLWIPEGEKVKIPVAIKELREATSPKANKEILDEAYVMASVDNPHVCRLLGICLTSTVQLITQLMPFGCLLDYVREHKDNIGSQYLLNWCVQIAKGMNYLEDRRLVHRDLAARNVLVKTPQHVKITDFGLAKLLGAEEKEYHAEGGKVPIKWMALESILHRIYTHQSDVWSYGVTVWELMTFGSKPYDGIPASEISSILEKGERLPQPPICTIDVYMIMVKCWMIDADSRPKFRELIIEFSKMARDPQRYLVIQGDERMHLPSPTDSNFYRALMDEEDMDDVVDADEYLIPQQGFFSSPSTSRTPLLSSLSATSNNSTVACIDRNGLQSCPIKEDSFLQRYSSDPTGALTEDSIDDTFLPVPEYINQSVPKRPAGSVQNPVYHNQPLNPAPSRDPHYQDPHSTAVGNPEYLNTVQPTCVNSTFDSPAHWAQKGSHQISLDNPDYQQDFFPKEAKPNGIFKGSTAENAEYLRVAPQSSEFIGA
Procedure, shortened: (§2)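 Transduced 3T3:EGFR-as3 cells were serum-starved overnight in 0.5% FBS, then given three-fold inhibitor dilutions from 1 µM to 37 nM (1% DMSO) for 1.5 h. […] Protein-normalised lysates were separated by SDS-PAGE, fluorescence-scanned, then immunoblotted for downstream phosphorylation. Run in duplicate.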

[9] = biological target: T1, Epidermal growth factor receptor; experiment: Inhibition of human recombinant EGFR expressed in baculovirus-infected Sf9 cells by radioactive phosphotransfer assay; format: cell-based
[10] = biological target: T1, Epidermal growth factor receptor; settings: NIH3T3; at 0.1 to 2 µM
[11] = biological target: T1, Epidermal growth factor receptor; experiment: Inhibition of EGFR3 transfected in EGF-stimulated mouse NIH/3T3 cells assessed as reduction of receptor-mediated Akt phosphorylation at 0.037 to 1 uM by radioactive phosphotransfer assay; format: cell-based; settings: NIH3T3, in the assay text read “immunoblotting” for “radioactive phosphotransfer assay”; procedure, shortened: as §2
[12] = biological target: T1, Epidermal growth factor receptor; experiment: Inhibition of EGFR3 transfected in EGF-stimulated mouse NIH/3T3 cells assessed as reduction of receptor-mediated Erk1 phosphorylation at 0.037 to 1 uM by radioactive phosphotransfer assay; format: cell-based; settings: NIH3T3, in the assay text read “immunoblotting” for “radioactive phosphotransfer assay”; procedure, shortened: as §2
[13] = biological target: T1, Epidermal growth factor receptor; experiment: Inhibition of […] EGFR3 phosphorylation transfected in mouse NIH/3T3 cells at 0.1 to 2 uM by radioactive phosphotransfer assay; format: cell-based; settings: NIH3T3, in the assay text read “immunoblotting” for “radioactive phosphotransfer assay”
Procedure, shortened: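 Mouse NIH-3T3 fibroblasts lacking detectable endogenous EGFR, retrovirally transduced with analog-sensitive EGFR-as3 and hygromycin-selected, then grown in DMEM/10% FBS. Inhibitor at 0.1, 1.0 or 2.0 µM (1.2% DMSO), with or without EGF 100 ng/ml for 30 min before harvest. Equal lysate protein run on SDS-PAGE; anti-phosphotyrosine (4G10) immunoblot detected by ECL, with EGFR blot alongside.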

Sequence of Tyrosine-protein kinase Fyn (Homo sapiens, UniProt P06241, S349C/T342G) (P06241 2-537 T342G/S349C limits assumed): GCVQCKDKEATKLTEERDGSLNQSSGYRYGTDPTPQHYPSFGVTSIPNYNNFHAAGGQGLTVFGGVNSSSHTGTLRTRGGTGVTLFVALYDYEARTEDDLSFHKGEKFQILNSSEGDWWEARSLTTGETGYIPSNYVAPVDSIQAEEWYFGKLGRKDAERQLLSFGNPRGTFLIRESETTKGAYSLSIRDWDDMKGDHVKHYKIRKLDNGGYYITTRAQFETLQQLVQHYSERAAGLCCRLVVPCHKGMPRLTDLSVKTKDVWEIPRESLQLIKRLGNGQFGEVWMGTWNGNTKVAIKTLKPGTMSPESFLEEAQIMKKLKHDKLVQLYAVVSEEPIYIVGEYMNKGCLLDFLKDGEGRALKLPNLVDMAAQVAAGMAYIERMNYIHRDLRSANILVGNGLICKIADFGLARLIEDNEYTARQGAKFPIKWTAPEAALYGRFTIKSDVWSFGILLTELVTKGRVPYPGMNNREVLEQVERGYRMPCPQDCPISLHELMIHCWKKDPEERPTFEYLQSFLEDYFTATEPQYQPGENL

| Compound | IC50 [1] | IC50 [2] | IC50 [3] | IC50 [4] | IC50 [5] | IC50 [6] | IC50 [7] | inhibition [8] | IC50 [9] | inhibition [10] | inhibition [11] | inhibition [12] | inhibition [13] |
| --- | --- | --- | --- | --- | --- | --- | --- | --- | --- | --- | --- | --- | --- |
| C=CC(=O)Nc1ccc2ncnc(NCc3cccc4ccccc34)c2c1 | 150 nM | 24 nM | > 27000 nM | 32000 nM | 1700 nM | 123 nM | 1500 nM |  |  |  |  |  |  |
| C=CC(=O)Nc1ccc2ncnc(Nc3ccc(C(C)(C)C)cc3)c2c1 | 24 nM | 5 nM | > 27000 nM | > 300000 nM | 8400 nM | 187 nM | 900 nM | Active | 689 nM | inactive | Active | Active | Active |
| C=CC(=O)Nc1ccc2ncnc(Nc3cccc4ccccc34)c2c1 | 30 nM | 27 nM | 16300 nM | 16300 nM | 670 nM | 1270 nM | 2100 nM |  |  |  |  |  |  |
| C=CC(=O)Nc1ccc2ncnc(Nc3ccc(-c4ccccc4)cc3)c2c1 | 107 nM | 13 nM | > 27000 nM | > 300000 nM | 760 nM | 374 nM | 9700 nM |  |  |  |  |  |  |
| C=CC(=O)Nc1ccc2ncnc(NCCc3ccccc3)c2c1 | 88 nM | 109 nM | > 27000 nM | 40000 nM | 1400 nM | 551 nM | 3800 nM |  |  |  |  |  |  |
| C=CC(=O)Nc1ccc2ncnc(Nc3ccc4ccccc4c3)c2c1 | 3 nM | 13 nM | > 27000 nM | 18100 nM | 32 nM | 1360 nM | 1800 nM |  |  |  |  |  |  |
| C=CC(=O)Nc1ccc2ncnc(Nc3cccc(Br)c3)c2c1 | 1 nM | 1 nM |  | > 300000 nM | 42 nM | 173 nM | 420 nM |  |  |  |  |  |  |
| CCC(=O)Nc1ccc2ncnc(Nc3ccc(C(C)(C)C)cc3)c2c1 | 540 nM | 254 nM | > 27000 nM | > 300000 nM | > 300000 nM | 218 nM | 1500 nM |  |  |  |  |  |  |
| C=CC(=O)Nc1ccc2ncnc(Nc3ccc(Br)cc3)c2c1 | 19 nM | 37 nM | > 27000 nM | > 300000 nM | 34 nM | 1740 nM | 4650 nM |  |  |  |  |  |  |
| C=CC(=O)Nc1ccc2ncnc(Nc3ccccc3)c2c1 | 6 nM | 20 nM | > 27000 nM | 3700 nM | 5 nM | 1570 nM | 1100 nM |  | < 1 nM |  |  |  |  |
| C=CC(=O)Nc1ccc2ncnc(Nc3ccc(C(C)C)cc3)c2c1 | 32 nM | 16 nM | > 27000 nM | > 300000 nM | 340 nM | 357 nM | 2200 nM |  |  |  |  |  |  |

— ChEMBL document CHEMBL1221199, “Structure-guided development of affinity probes for tyrosine kinases using chemical genetics” (Nat Chem Biol, 2007)
